{"source": "ChEMBL document CHEMBL3585348", "about": "“Armochaetoglobins A-J: Cytochalasan Alkaloids from Chaetomium globosum TW1-1, a Fungus Derived from the Terrestrial Arthropod Armadillidium vulgare” (J Nat Prod, 2015)", "key": {"[1]": {"tested_on": "HL-60", "test": "Cytotoxicity against human HL60 cells assessed as cell viability after 48 hrs by MTS assay", "type": "functional, cell-based", "conditions": "HL-60, 48 h", "in_short": "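HL-60 suspension cells grown in DMEM or RPMI1640 with 10% FBS at 37 °C in 5% CO2, seeded at 1 × 10^5 cells/mL just before dosing. Exposure was 48 h, in triplicate, at 0.0625–40 μM (five concentrations), with cisplatin and paclitaxel controls. MTS (5 mg/mL) was added for 4 h at 37 °C, followed by 10% SDS lysis and OD at 595 nm.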"}, "[2]": {"test": "Cytotoxicity against human BEAS2B cells assessed as cell viability after 48 hrs by MTS assay", "type": "cell-based", "conditions": "BEAS-2B", "in_short": "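Noncancerous human bronchial epithelial BEAS-2B cells grown in DMEM or RPMI1640 with 10% FBS at 37 °C in 5% CO2, seeded in 96-well plates and allowed 12 h to adhere before compound addition. Viability was read after adding MTS (5 mg/mL) for 4 h at 37 °C, lysing in 10% SDS, and measuring formazan OD at 595 nm.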"}, "[3]": {"tested_on": "A549", "test": "Cytotoxicity against human A549 cells assessed as cell viability after 48 hrs by MTS assay", "type": "functional, cell-based", "conditions": "A549, 48 h", "in_short": "(§1)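 Adherent cells grown in DMEM or RPMI1640 with 10% FBS at 37 °C in 5% CO2, seeded in 96-well plates, and left to adhere 12 h. Compounds were added at 0.0625, 0.32, 1.6, 8 and 40 μM for 48 h, in triplicate, with cisplatin and paclitaxel as positive controls. MTS (5 mg/mL) was added for 4 h at 37 °C, cells lysed in 10% SDS, and OD read at 595 nm.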"}, "[4]": {"tested_on": "MCF7", "test": "Cytotoxicity against human MCF7 cells assessed as cell viability after 48 hrs by MTS assay", "type": "functional, cell-based", "conditions": "MCF7, 48 h", "in_short": "as §1"}, "[5]": {"tested_on": "SW480", "test": "Cytotoxicity against human SW480 cells assessed as cell viability after 48 hrs by MTS assay", "type": "functional, cell-based", "conditions": "SW480, 48 h", "in_short": "as §1"}, "[6]": {"tested_on": "SMMC-7721", "test": "Cytotoxicity against human SMMC7721 cells assessed as cell viability after 48 hrs by MTS assay", "type": "functional, cell-based", "conditions": "SMMC-7721, 48 h", "in_short": "as §1"}}, "data": [{"smiles": "C/C(=C\\C(C)C/C=C/[C@H]1[C@@H]2O[C@]2(C)[C@@H](C)[C@H]2[C@H](Cc3c[nH]c4ccccc34)NC(=O)[C@]21C(=O)CCCO)CO", "note": "(stereo not given in full)", "values": [{"measurement": "IC50", "setting": "[1]", "result": 16.5, "unit": "µM"}, {"measurement": "IC50", "setting": "[2]", "result": 23.1, "unit": "µM"}, {"measurement": "IC50", "setting": "[3]", "result": 30.9, "unit": "µM"}, {"measurement": "IC50", "setting": "[4]", "result": "> 40", "unit": "µM"}, {"measurement": "IC50", "setting": "[5]", "result": "> 40", "unit": "µM"}, {"measurement": "IC50", "setting": "[6]", "result": 19.4, "unit": "µM"}]}, {"smiles": "CC1=C[C@@H]2/C=C/C[C@H](C)/C=C(\\C)C(=O)[C@@H](O)CCC(=O)[C@]23C(=O)N[C@@H](Cc2c[nH]c4ccccc24)[C@@H]3[C@@H]1C", "values": [{"measurement": "IC50", "setting": "[1]", "result": 12.6, "unit": "µM"}, {"measurement": "IC50", "setting": "[2]", "result": 16, "unit": "µM"}, {"measurement": "IC50", "setting": "[3]", "result": 14.3, "unit": "µM"}, {"measurement": "IC50", "setting": "[4]", "result": 14.8, "unit": "µM"}, {"measurement": "IC50", "setting": "[5]", "result": 20.6, "unit": "µM"}, {"measurement": "IC50", "setting": "[6]", "result": 13.8, "unit": "µM"}]}, {"smiles": "C/C1=C\\[C@@H](C)C/C=C/[C@H]2C=C(CO)[C@@H](C)[C@H]3[C@H](Cc4c[nH]c5ccccc45)NC(=O)[C@]32C(=O)CCC(=O)C1", "values": [{"measurement": "IC50", "setting": "[1]", "result": "> 40", "unit": "µM"}, {"measurement": "IC50", "setting": "[2]", "result": "> 40", "unit": "µM"}, {"measurement": "IC50", "setting": "[3]", "result": "> 40", "unit": "µM"}, {"measurement": "IC50", "setting": "[4]", "result": "> 40", "unit": "µM"}, {"measurement": "IC50", "setting": "[5]", "result": "> 40", "unit": "µM"}, {"measurement": "IC50", "setting": "[6]", "result": "> 40", "unit": "µM"}]}, {"smiles": "C/C1=C\\[C@@H](C)C/C=C/[C@H]2[C@H](O)[C@@]3(C)O[C@@]4(Cc5c[nH]c6ccccc56)NC(=O)[C@]2(C(=O)CCC(=O)C1=O)[C@H]4[C@@H]3C", "values": [{"measurement": "IC50", "setting": "[1]", "result": 18.2, "unit": "µM"}, {"measurement": "IC50", "setting": "[2]", "result": 16.6, "unit": "µM"}, {"measurement": "IC50", "setting": "[3]", "result": 17.7, "unit": "µM"}, {"measurement": "IC50", "setting": "[4]", "result": 19.1, "unit": "µM"}, {"measurement": "IC50", "setting": "[5]", "result": 35.3, "unit": "µM"}, {"measurement": "IC50", "setting": "[6]", "result": 17.4, "unit": "µM"}]}, {"smiles": "C/C(C=O)=C\\C(C)C/C=C/[C@H]1[C@@H]2O[C@]2(C)[C@@H](C)[C@H]2[C@H](Cc3c[nH]c4ccccc34)NC(=O)[C@]21C(=O)CCCO", "note": "(stereo not given in full)", "values": [{"measurement": "IC50", "setting": "[1]", "result": 11.9, "unit": "µM"}, {"measurement": "IC50", "setting": "[2]", "result": 15.5, "unit": "µM"}, {"measurement": "IC50", "setting": "[3]", "result": 16.3, "unit": "µM"}, {"measurement": "IC50", "setting": "[4]", "result": "> 40", "unit": "µM"}, {"measurement": "IC50", "setting": "[5]", "result": "> 40", "unit": "µM"}, {"measurement": "IC50", "setting": "[6]", "result": 10.6, "unit": "µM"}]}, {"smiles": "CC1=C[C@@H]2/C=C/C[C@H](C)/C=C(\\C)[C@@H](O)[C@@H](O)CCC(=O)[C@]23C(=O)N[C@@H](Cc2c[nH]c4ccccc24)[C@@H]3[C@@H]1C", "values": [{"measurement": "IC50", "setting": "[1]", "result": "> 40", "unit": "µM"}, {"measurement": "IC50", "setting": "[2]", "result": "> 40", "unit": "µM"}, {"measurement": "IC50", "setting": "[3]", "result": "> 40", "unit": "µM"}, {"measurement": "IC50", "setting": "[4]", "result": "> 40", "unit": "µM"}, {"measurement": "IC50", "setting": "[5]", "result": "> 40", "unit": "µM"}, {"measurement": "IC50", "setting": "[6]", "result": "> 40", "unit": "µM"}]}, {"smiles": "C/C1=C\\[C@@H](C)C/C=C/[C@H]2C=C(CO)[C@@H](C)[C@H]3[C@H](Cc4c[nH]c5ccccc45)NC(=O)[C@]32C(=O)/C=C/C(=O)[C@@H]1O", "values": [{"measurement": "IC50", "setting": "[1]", "result": 3.31, "unit": "µM"}, {"measurement": "IC50", "setting": "[2]", "result": 3.34, "unit": "µM"}, {"measurement": "IC50", "setting": "[3]", "result": 8.01, "unit": "µM"}, {"measurement": "IC50", "setting": "[4]", "result": 4.06, "unit": "µM"}, {"measurement": "IC50", "setting": "[5]", "result": 3.9, "unit": "µM"}, {"measurement": "IC50", "setting": "[6]", "result": 9.83, "unit": "µM"}]}, {"smiles": "C/C(C=O)=C\\C(C)C/C=C/[C@H]1[C@@H]2O[C@]2(C)[C@@H](C)[C@H]2[C@H](Cc3c[nH]c4ccccc34)NC(=O)[C@]21C(=O)CCC(=O)O", "note": "(stereo not given in full)", "values": [{"measurement": "IC50", "setting": "[1]", "result": "> 40", "unit": "µM"}, {"measurement": "IC50", "setting": "[2]", "result": "> 40", "unit": "µM"}, {"measurement": "IC50", "setting": "[3]", "result": "> 40", "unit": "µM"}, {"measurement": "IC50", "setting": "[4]", "result": "> 40", "unit": "µM"}, {"measurement": "IC50", "setting": "[5]", "result": "> 40", "unit": "µM"}, {"measurement": "IC50", "setting": "[6]", "result": 25, "unit": "µM"}]}, {"smiles": "CC(=O)O[C@H]1C(=O)[C@@]2(C)[C@H]([C@H](OC(=O)c3ccccc3)[C@]3(O)C[C@H](OC(=O)[C@H](O)[C@@H](NC(=O)c4ccccc4)c4ccccc4)C(C)=C1C3(C)C)[C@]1(OC(C)=O)CO[C@@H]1C[C@@H]2O", "note": "[PACLITAXEL]", "values": [{"measurement": "IC50", "setting": "[1]", "result": "< 0.008", "unit": "µM"}, {"measurement": "IC50", "setting": "[2]", "result": 0.58, "unit": "µM"}, {"measurement": "IC50", "setting": "[3]", "result": "< 0.008", "unit": "µM"}, {"measurement": "IC50", "setting": "[4]", "result": "< 0.008", "unit": "µM"}, {"measurement": "IC50", "setting": "[5]", "result": "< 0.008", "unit": "µM"}, {"measurement": "IC50", "setting": "[6]", "result": "< 0.008", "unit": "µM"}]}, {"smiles": "COC(=O)CCC(=O)[C@@]12C(=O)N[C@@H](Cc3c[nH]c4ccccc34)[C@@H]1[C@H](C)[C@@]1(C)O[C@H]1[C@@H]2/C=C/CC(C)/C=C(\\C)C=O", "note": "(stereo not given in full)", "values": [{"measurement": "IC50", "setting": "[1]", "result": 14, "unit": "µM"}, {"measurement": "IC50", "setting": "[2]", "result": 5.68, "unit": "µM"}, {"measurement": "IC50", "setting": "[3]", "result": 19.8, "unit": "µM"}, {"measurement": "IC50", "setting": "[4]", "result": 22.7, "unit": "µM"}, {"measurement": "IC50", "setting": "[5]", "result": 38.2, "unit": "µM"}, {"measurement": "IC50", "setting": "[6]", "result": 10.8, "unit": "µM"}]}]}
